Counter-ions that a name gives are not always drawn.
System: HIV-1RF challenged T-lymphoblastic CEM-SS cells
Experiment: XTT anti-HIV-1 cytopathicity assay in CEM-SS cells
Format: cell-based
Procedure, shortened: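 CEM-SS cells grown in phenol red-free RPMI 1640 with 5% FBS, 2 mM L-glutamine and 50 μg/mL gentamicin. Washed log-phase cells seeded at 5 × 10^3 per well with serial dilutions of compound in DMSO. HIV-1RF diluted to give 80–90% cell kill at 6 days, with parallel uninfected wells for toxicity. Incubated 6 days at 37 °C, viability read by XTT, in triplicate.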

With `CC(=O)c1ccc2c(c1)N(CCCN(C)C)c1ccccc1S2` [Acepromazine maleate] the “protective effect against HIV-1-induced cytopathicity (in words)” value was “not protective”.

Reference: article PMC4227816 (Journal of the American Chemical Society, 2014)
